Calls of active or inactive are those of the source. The rule behind the calls is not given here.
What was measured:
[1] = biological target: T1, P2X purinoceptor 7 (Homo sapiens) (UniProt Q99572); assay: Antagonist activity at human P2X7 receptor expressed in HEK293 cells assessed as reduction in benzoyl-ATP-induced YO-PRO-1 dye uptake at 10 uM pre-incubated for 20 mins before YO-PRO-1 addition and measured after 25 mins by fluorescence plate reader analysis relative to control; format: cell-based; settings: time 45.0 min
T1 sequence (whole entry): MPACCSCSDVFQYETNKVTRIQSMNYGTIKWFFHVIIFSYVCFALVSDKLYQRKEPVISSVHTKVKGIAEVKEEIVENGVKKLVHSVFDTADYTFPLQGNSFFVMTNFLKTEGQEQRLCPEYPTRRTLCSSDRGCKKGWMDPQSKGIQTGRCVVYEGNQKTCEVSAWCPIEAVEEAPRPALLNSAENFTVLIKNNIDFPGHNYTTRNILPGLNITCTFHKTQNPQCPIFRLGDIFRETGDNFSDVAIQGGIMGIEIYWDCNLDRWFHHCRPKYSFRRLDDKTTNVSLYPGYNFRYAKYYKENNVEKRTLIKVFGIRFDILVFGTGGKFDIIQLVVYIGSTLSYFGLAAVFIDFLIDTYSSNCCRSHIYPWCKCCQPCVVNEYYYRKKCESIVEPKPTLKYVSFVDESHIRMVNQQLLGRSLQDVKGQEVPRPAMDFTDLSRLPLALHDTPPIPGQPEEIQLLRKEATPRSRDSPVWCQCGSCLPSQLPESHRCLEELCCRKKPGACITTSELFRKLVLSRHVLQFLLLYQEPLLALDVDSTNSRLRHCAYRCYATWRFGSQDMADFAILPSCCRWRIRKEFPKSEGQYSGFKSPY
In short: (§1)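 Stably transfected hP2X7-HEK293 cells, 48 h after seeding, in Mg²⁺-free Krebs-HEPES (0.2 mM CaCl₂, pH 7.4). Compound preincubation 20 min, then YO-PRO-1 2 μM, then BzATP 30 μM. Fluorescence at 485/520 nm read for 25 min. Each well normalized to Fmax (0.5% Triton X-100) and Fmin (2 M MnCl₂): F = (Fx − F0)/(Fmax − Fmin). Triplicates from three cultures. IC50 is the concentration halving BzATP-induced uptake.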

[2] = biological target: T1, P2X purinoceptor 7 (Homo sapiens); assay: Antagonist activity at human P2X7 receptor expressed in HEK293 cells assessed as reduction in benzoyl-ATP-induced intracellular Ca2+ level by Fura-2 dye based fluorescence assay; format: cell-based; settings: filed as antagonist
In short: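 hP2X7-HEK293 cells 24–48 h after seeding, loaded with Fura-2-AM 8 μM for 1 h, then washed in Mg²⁺-free Tyrode (2 mM CaCl₂, pH 7.4) for 15–30 min with compound present. Excitation 340/380 nm, emission 520 nm. Basal recording, then BzATP injected (100 μM final). [Ca²⁺]c from Grynkiewicz equation. Blockade as percent of BzATP peak in Tyrode-only wells; triplicates.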

[3] = biological target: T1, P2X purinoceptor 7 (Homo sapiens); assay: Antagonist activity at human P2X7 receptor expressed in Xenopus laevis oocytes assessed as reduction in ATP-induced channel currents at 100 uM by TEVC electrophysiology assay relative to control; format: cell-based; settings: Oocyte
In short: (§2)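 Oocytes injected with 50 nL His-tagged hP2X7 cRNA (0.5 mg/mL), kept 1–2 days at 16–18 °C. Recorded in low divalent-cation solution (90 mM NaCl, 0.5 mM CaCl₂, 5 mM HEPES) at −70 mV. ATP 300 μM for 2 s after 3 min static compound incubation. Current normalized to control amplitude. Triplicates from three oocytes, two frogs.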

[4] = biological target: T2, P2X purinoceptor 7 (Homo sapiens, UniProt Q99572); assay: Antagonist activity at human P2X7 receptor expressed in HEK293 cells assessed as reduction in benzoyl-ATP-induced YO-PRO-1 dye uptake pre-incubated for 20 mins before YO-PRO-1 addition and measured after 25 mins by fluorescence plate reader analysis relative to control; format: cell-based; in short: as §1
T2 sequence (Q99572 whole entry): T1 sequence (whole entry)

[5] = tested on: Peritoneal macrophage; assay: Inhibition of Il-1beta production in LPS-stimulated C57BL/6 mouse peritoneal macrophages pre-incubated for 15 mins followed by ATP addition for 30 mins by ELISA method; format: functional, tissue-based; settings: time 45.0 min
In short: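 Thioglycolate-elicited peritoneal macrophages from 6–8-week male C57BL/6 mice, 3 × 10⁵ cells/well. Primed 4 h with LPS 1 μg/mL (E. coli 026:B6), then serum-free DMEM with compound for 15 min, then ATP for 30 min. Supernatant IL-1β measured by ELISA, expressed as percent of ATP-only control. Triplicates from three mice.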

[6] = biological target: T1, P2X purinoceptor 7 (Homo sapiens); assay: Antagonist activity at human P2X7 receptor expressed in HEK293 cells assessed as reduction in benzoyl-ATP-induced YO-PRO-1 dye uptake at 1 uM pre-incubated for 20 mins before YO-PRO-1 addition and measured after 25 mins by fluorescence plate reader analysis relative to control; format: cell-based; settings: filed as antagonist, time 45.0 min; in short: as §1
[7] = biological target: T1, P2X purinoceptor 7 (Homo sapiens); assay: Antagonist activity at human P2X7 receptor expressed in Xenopus laevis oocytes assessed as reduction in ATP-induced channel currents at 1 uM by TEVC electrophysiology assay relative to control; format: cell-based; settings: Oocyte, filed as antagonist; in short: as §2

| SMILES | inhibition [3] | inhibition [1] | also measured |
| --- | --- | --- | --- |
| O=C(Cn1cnc2c(-c3ccccc3)ncnc21)c1ccc(Cl)cc1Cl | 11% |  | inhibition ([1]; filed as antagonist): 62%; inhibition [2]: Active; IC50 [4]: 6 µM |
| Nc1nc(Cl)c2ncn(CC(=O)c3ccc(Cl)cc3Cl)c2n1 | 6% | 4% |  |
| O=S(=O)(c1ccccc1Cl)n1cnc2c(Cl)nc(Cl)nc21 | 2% |  | inhibition ([1]; filed as antagonist): 46%; IC50 [4]: 10.2 µM |
| O=C(Cn1cnc2c(Cl)nc(F)nc21)c1ccc(Cl)cc1Cl | 24% | 27% |  |
| O=C(c1ccccc1Cl)n1cnc2c(Cl)ncnc21 | 5% | 7% |  |
| Cn1c(=O)c2c(ncn2S(=O)(=O)c2ccc(F)cc2F)n(C)c1=O | 1% | 7% |  |
| O=C(Cn1cnc2c(I)nc(Cl)nc21)c1ccc(Cl)cc1Cl | 6% | 14% |  |
| O=C(Cn1cnc2c(Cl)nc(Cl)nc21)c1ccc(Cl)cc1Cl | 24% |  | inhibition ([1]; filed as antagonist): 41%; IC50 [4]: 13 µM |
| COc1ncnc2c1ncn2S(=O)(=O)c1ccccc1Cl | 8% | inactive |  |
| O=C(CCn1cnc2c(Cl)ncnc21)c1ccc(Cl)cc1Cl | 6% | 19% |  |
| Cc1cc(F)ccc1S(=O)(=O)n1cnc2c1c(=O)n(C)c(=O)n2C | inactive | 23% |  |
| Cn1cnc2c(=O)n(Cc3ccccc3Cl)c(Cl)nc21 | 9% | 16% |  |
| Cn1c(=O)c2c(ncn2S(=O)(=O)c2ccc(F)cc2)n(C)c1=O | inactive | 10% |  |
| Cn1c(=O)c2c(ncn2S(=O)(=O)c2cc(Cl)ccc2Cl)n(C)c1=O | inactive | 4% |  |
| COc1ncnc2c1ncn2C(=O)c1ccccc1Cl | 0% | 1% |  |
| Cn1c(=O)c2c(ncn2S(=O)(=O)c2ccc(C(F)(F)F)cc2Cl)n(C)c1=O | inactive | 5% |  |
| CNc1nc(Cl)nc2c1ncn2CC(=O)c1ccc(Cl)cc1Cl | 5% | 2% |  |
| Nc1nc(Cl)c2ncn(S(=O)(=O)c3ccccc3Cl)c2n1 | inactive | 9% |  |
| O=C(Cn1cnc2c(Cl)ncnc21)c1ccc(Cl)cc1 | 11% |  | inhibition ([1]; filed as antagonist): 55%; IC50 [4]: 10 µM |
| COc1ncnc2c1ncn2CC(=O)c1ccc(Cl)cc1Cl | 14% | 25% |  |
| Cn1c(=O)c2c(ncn2CC(=O)c2ccc(Cl)cc2Cl)n(C)c1=O | 10% | 0% |  |
| O=S(=O)(c1ccccc1Cl)n1cnc2c(Cl)ncnc21 | 9% | 17% |  |
| Cn1cnc2c1c(=O)n(C(=O)c1ccccc1Cl)c(=O)n2C | 5% | 5% |  |
| Cn1c(=O)c2c(ncn2S(=O)(=O)c2ccc(Cl)cc2Cl)n(C)c1=O | 9% | 7% |  |
| O=C(Cn1cnc2c(Cl)ncnc21)c1ccc(F)cc1 | 7% | 34% |  |
| Cn1cnc2c1c(=O)n(CC(=O)c1ccc(Cl)cc1Cl)c(=O)n2C | 2% | inactive |  |
| Cn1c(=O)c2c(ncn2S(=O)(=O)c2ccccc2Cl)n(C)c1=O | 28% |  | inhibition [5]: Dose-dependent effect; inhibition ([1]; filed as antagonist): 52%; IC50 [4]: 10 µM |
| Cn1c(=O)c2c(ncn2S(=O)(=O)c2ccc(F)cc2Cl)n(C)c1=O | inactive | 20% |  |
| O=C(NCC1(N2CCN(c3ccccc3)CC2)CCOCC1)c1cccnc1Sc1ccccc1 |  |  | inhibition [6]: 56%; inhibition [7]: 49% |
| CNc1nc(Cl)nc2c1ncn2S(=O)(=O)c1ccccc1Cl | 2% | 4% |  |

Reference: ChEMBL document CHEMBL4706687, “Synthesis and Pharmacological Evaluation of Novel Non-nucleotide Purine Derivatives as P2X7 Antagonists for the Treatment of Neuroinflammation” (J Med Chem, 2021)
